The values that follow come from ChEMBL document CHEMBL4828746, “Design, synthesis and evaluation of heteroaryldihydropyrimidine analogues bearing spiro ring as hepatitis B virus capsid protein inhibitors” (Eur J Med Chem, 2021).

Assay [1] has as its target Core antigen (Hepatitis B virus) (UniProt Q03732). The assay is described as follows: Inhibition of capsid protein in HBV infected in human HepDES19 cells assessed as inhibition of viral replication by measuring plus polarity DNA level at 10 uM incubated for 3 days by strand preferential qPCR analysis relative to control. In kind it is cell-based. Set-up: scale not given: the % may be the effect or the level left. As to conditions: time 3.0 day. The method, boiled down: (§1)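 HepDES19 cells (HepG2 line carrying a tetracycline-repressible HBV genotype D genome) seeded at 4 x 10^4/well without tetracycline. Compound added 48 h after induction in 1% DMSO, then 3 days at 37°C, 5% CO2. Lysates treated with micrococcal nuclease, then protease. Plus- or minus-strand DNA quantified by strand-preferential qPCR as % of DMSO control. Each compound screened at two concentrations only: 20 and 5 μM, or 10 and 3 μM.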
A general note: In qPCR the cycle at which signal appears reflects the starting amount.

The target is the same in assay [2]. The assay is described as follows: Inhibition of capsid protein in HBV infected in human HepDES19 cells assessed as inhibition of viral replication by measuring plus polarity DNA level at 3 uM incubated for 3 days by strand preferential qPCR analysis relative to control. The conditions noted are these: time 3.0 day. It is filed as cell-based. Set-up: scale not given: the % may be the effect or the level left. The method, boiled down: as §1

For assay [3] the target is unchanged. The assay is described as follows: Inhibition of capsid protein in HBV infected in human HepDES19 cells assessed as inhibition of viral replication by measuring minus polarity DNA level at 10 uM incubated for 3 days by strand preferential qPCR analysis relative to control. It is filed as cell-based. Set-up: scale not given: the % may be the effect or the level left. The conditions noted are these: time 3.0 day. The method, boiled down:
as §1

The target is the same in assay [4]. The assay is described as follows: Inhibition of capsid protein in HBV infected in human HepDES19 cells assessed as inhibition of viral replication by measuring minus polarity DNA level at 3 uM incubated for 3 days by strand preferential qPCR analysis relative to control. In kind it is cell-based. Set-up: scale not given: the % may be the effect or the level left. The conditions noted are these: time 3.0 day. The method, boiled down:
as §1

Assay [5] has the same target. The assay is described as follows: Inhibition of capsid protein in HBV infected in human HepDES19 cells assessed as inhibition of viral replication by measuring plus polarity DNA level at 20 uM incubated for 3 days by strand preferential qPCR analysis relative to control. It is filed as cell-based. Set-up: scale not given: the % may be the effect or the level left. As to conditions: time 3.0 day. An outline of the steps: (§2)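 HepDES19 cells (HepG2 line carrying a tetracycline-repressible HBV genotype D genome) seeded at 4 x 10^4/well without tetracycline. Lysates treated with micrococcal nuclease, then protease. Plus- or minus-strand DNA quantified by strand-preferential qPCR as % of DMSO control. Each compound screened at two concentrations only: 20 and 5 μM, or 10 and 3 μM.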

Assay [6] shares this target. The assay is described as follows: Inhibition of capsid protein in HBV infected in human HepDES19 cells assessed as inhibition of viral replication by measuring minus polarity DNA level at 20 uM incubated for 3 days by strand preferential qPCR analysis relative to control. It is filed as cell-based. Set-up: scale not given: the % may be the effect or the level left. As to conditions: time 3.0 day. The method, boiled down:
as §1

Assay [7] has the same target. The assay is described as follows: Inhibition of capsid protein in HBV infected in human HepDES19 cells assessed as inhibition of viral replication by measuring minus polarity DNA level at 5 uM incubated for 3 days by strand preferential qPCR analysis relative to control. It is filed as cell-based. The conditions noted are these: time 3.0 day. Set-up: scale not given: the % may be the effect or the level left. The method, boiled down: as §2

The target is the same in assay [8]. The assay is described as follows: Inhibition of capsid protein in HBV infected in human HepDES19 cells assessed as inhibition of viral replication by measuring plus polarity DNA level at 3 uM incubated for 3 days by strand preferential qPCR analysis relative to control. Set-up: scale not given: the % may be the effect or the level left. The conditions noted are these: time 3.0 day.

Assay [9] has the same target. The assay is described as follows: Inhibition of capsid protein in HBV infected in human HepDES19 cells assessed as inhibition of viral replication by measuring minus polarity DNA level at 3 uM incubated for 3 days by strand preferential qPCR analysis relative to control. Set-up: scale not given: the % may be the effect or the level left. As to conditions: time 3.0 day.

Assay [10] deals with Hepatitis B virus. The assay is described as follows: Antiviral activity against HBV infected in human HepG2.2.15 cells assessed as inhibition of viral replication incubated for 8 days by southern blotting analysis. In kind it is functional, organism-based. The conditions noted are these: HepG2.2.15, 192 h.
The test system of assay [11] is Hepatitis B virus. The assay is described as follows: Antiviral activity against HBV infected in human HepG2.2.15 cells assessed as inhibition of viral replication in presence of 50% human serum albumin. In kind it is functional.

Molecules are shown by their SMILES.

Core antigen (Hepatitis B virus), sequence (Q03732 as listed by the source): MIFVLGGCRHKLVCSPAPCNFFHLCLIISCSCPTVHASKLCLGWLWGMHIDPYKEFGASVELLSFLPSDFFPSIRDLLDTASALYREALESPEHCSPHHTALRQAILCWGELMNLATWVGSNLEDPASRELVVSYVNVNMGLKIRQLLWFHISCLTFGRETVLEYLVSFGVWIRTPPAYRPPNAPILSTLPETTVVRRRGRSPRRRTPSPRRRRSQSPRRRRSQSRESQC

In the case of `CCOC(=O)C1=C(CN2CCC3(CC2)CN(C(=O)OC(C)(C)C)C3)NC(c2nccs2)=NC1c1ccc(F)cc1Br` (stereo unspecified), the Activity in assay [1] was 60.9%; in assay [2], 87.7%; in assay [3], 60.2%; in [4] it was 83.7%.

As for `CCOC(=O)C1=C(CN2CCC3(CNC(=O)C3)C2)NC(c2nccs2)=NC1c1ccc(F)cc1Br` (stereo unspecified), the Activity in [5] is 3%; in [6], 2.5%; in assay [7], 2.3%; in [8], 2.8%.

For the compound `CCOC(=O)C1=C(CN2CCC3(CC2)CC(N)C3)NC(c2nccs2)=NC1c1ccc(F)cc1Br` (stereo unspecified), the Activity was 114% in assay [5], 105% in assay [6] and 69.9% in assay [9].

On to `CCOC(=O)C1=C(CN2CCC3(CC2)CC(=O)NC3=O)NC(c2nccs2)=NC1c1ccc(F)cc1Br` (stereo unspecified), for which the Activity turned out to be 22.4% in assay [5], 34.8% in [6], 21.1% in assay [7] and 18.9% in [8].

As for `CCOC(=O)C1=C(CN2CCC3(CCN(C(=O)OC(C)(C)C)C3)C2=O)NC(c2nccs2)=NC1c1ccc(F)cc1Br` (stereo unspecified), the Activity in [5] was found to be 0.8%; in assay [6] it was 0.8%; in [7] it was 2.9%; in assay [8] it was 3.3%.

In the case of `CCOC(=O)C1=C(CN2CC3(CCNC3)CC2=O)NC(c2nccs2)=NC1c1ccc(F)cc1Br` (stereo unspecified), the Activity in [5] is 120%; in assay [6], 68.9%.

On to `CCOC(=O)C1=C(CN2CCC3(CCN(C(=O)OC(C)(C)C)CC3)C2)NC(c2nccs2)=NC1c1ccc(F)cc1Br` (stereo unspecified), for which the Activity in assay [5] stood at 102%; in assay [6] it was 87%; in [9], 80.1%.

Consider `CCOC(=O)C1=C(CN2CCC3(CC2)OCCO3)NC(c2nccs2)=NC1c1ccc(F)cc1Br` (stereo unspecified), for which the Activity in assay [5] is 3.4%; in [6], 3.4%; in [7], 3.1%; in [8], 3.8%.

`CCOC(=O)C1=C(CN2CC3(C2)CN(C(=O)OC(C)(C)C)C3)NC(c2nccs2)=NC1c1ccc(F)cc1Br` (stereo unspecified): the Activity stood at 105% in assay [5], 96.5% in assay [6] and 85.7% in assay [9].

Take `CCOC(=O)C1=C(CN2CCC3(CC(=O)N(Cc4ccccc4)C3=O)C2)NC(c2nccs2)=NC1c1ccc(F)cc1Br` (stereo unspecified): the Activity was determined as 2% in [5], 2.2% in assay [6], 2.8% in [7] and 3% in assay [8].

For `CCOC(=O)C1=C(CN2CCC3(CC2)CC(NC(=O)OC(C)(C)C)C3)NC(c2nccs2)=NC1c1ccc(F)cc1Br` (stereo unspecified), the values for the Activity in assay [5], in assay [6] and in assay [9] were 111%, 117% and 97.2%, respectively.

In the case of `CCOC(=O)C1=C(CN2CCC3(CCNCC3)CC2)NC(c2nccs2)=NC1c1ccc(F)cc1Br` (stereo unspecified), the Activity in assay [5] was determined as 106%; in [6], 97.7%; in [9], 67.1%.

In the case of `CCOC(=O)C1=C(CN2CCC3(CC2)CNC(=O)C3)NC(c2nccs2)=NC1c1ccc(F)cc1Br` (stereo unspecified), the Activity in assay [5] stood at 2.4%; in assay [6] it was 2.7%; in [7] it was 4%; in assay [8], 3.4%.

As for `CCOC(=O)C1=C(CN2CCC3(CC2)CCN(C(=O)OC(C)(C)C)C3)NC(c2nccs2)=NC1c1ccc(F)cc1Br` (stereo unspecified), the Activity in assay [1] was determined as 92.5%; in assay [2], 85.3%; in assay [3] it was 76.1%; in assay [4] it was 85%.

Regarding `CCOC(=O)C1=C(CN2CCC3(CC2)CNC3=O)NC(c2nccs2)=NC1c1ccc(F)cc1Br` (stereo unspecified), the Activity was 2.4% in assay [5], 2.5% in assay [6], 3.4% in assay [7] and 2.7% in assay [8].

As for `CCOC(=O)C1=C(CN2CC3(CCN(C(=O)OC(C)(C)C)C3)CC2=O)NC(c2nccs2)=NC1c1ccc(F)cc1Br` (stereo unspecified), the Activity in assay [5] came to 1.8%; in [6], 1.3%; in assay [7], 2.9%; in assay [8] it was 2.7%.

In the case of `CCOC(=O)C1=C(CN2CCC3(CC2)CNC3)NC(c2nccs2)=NC1c1ccc(F)cc1Br` (stereo unspecified), the Activity in assay [5] was determined as 113%; in [6], 93.4%; in assay [9], 70.8%.

As for `CCOC(=O)C1=C(CN2CC3(CNC3)CC2=O)NC(c2nccs2)=NC1c1ccc(F)cc1Br` (stereo unspecified), the figures for the Activity in assay [5] and in [6] were 108% and 85.3%, respectively.

With `Nc1ccn([C@@H]2CS[C@H](CO)O2)c(=O)n1` [LAMIVUDINE], the Activity came to 4% in assay [5], 11.8% in assay [6], 23.9% in assay [8] and 79.1% in assay [9]. Further, the EC50 in the assay on Hepatitis B virus [10] came to 325 nM.

With `CCOC(=O)C1=C(CN2CCC3(C2)CN(C(=O)OC(C)(C)C)C3)NC(c2nccs2)=NC1c1ccc(F)cc1Br` (stereo unspecified), the Activity is 54.7% in assay [5], 56.5% in assay [6] and 85.3% in assay [9].

For `CCOC(=O)C1=C(CN2CCC3(CCNC3)C2=O)NC(c2nccs2)=NC1c1ccc(F)cc1Br` (stereo unspecified), the Activity in assay [5] came out at 109%; in assay [6] it was 81.4%.

Regarding `CCOC(=O)C1=C(CN2CCC3(CC2)CCN(C(=O)OC(C)(C)C)CC3)NC(c2nccs2)=NC1c1ccc(F)cc1Br` (stereo unspecified), the Activity in assay [1] worked out at 91.1%; in assay [2], 93%; in assay [3], 110%; in [4] it was 74.5%.

Consider `CCOC(=O)C1=C(CN2CC3(CC2=O)CN(C(=O)OC(C)(C)C)C3)NC(c2nccs2)=NC1c1ccc(F)cc1Br` (stereo unspecified), for which the Activity in assay [5] amounted to 3.5%; in assay [6], 1.8%; in assay [7], 2.5%; in assay [8] it was 2.4%.

In the case of `CCOC(=O)C1=C(CN2CCC3(CCNC3=O)CC2)NC(c2nccs2)=NC1c1ccc(F)cc1Br` (stereo unspecified), the Activity in [5] is 18.3%; in assay [6], 37.8%; in [7] it was 44.1%.

`CCOC(=O)C1=C(CN2CCC3(CCNCC3)C2)NC(c2nccs2)=NC1c1ccc(F)cc1Br` (stereo unspecified): the Activity in assay [5] was determined as 88.4%; in assay [6], 86.4%; in assay [9], 69.9%.

Consider `CCOC(=O)C1=C(CN2CCC3(CNC3)C2)NC(c2nccs2)=NC1c1ccc(F)cc1Br` (stereo unspecified), for which the Activity in assay [5] was found to be 82.2%; in [6] it was 88.8%; in assay [9], 84.5%.

Consider `CCOC(=O)C1=C(CN2CCC3(CCNC3)CC2)NC(c2nccs2)=NC1c1ccc(F)cc1Br` (stereo unspecified), for which the results for the Activity in assay [5], in [6] and in assay [9] were 105%, 99.6% and 72.5%, respectively.

Take `CCOC(=O)C1=C(CN2CC3(CNC3)C2)NC(c2nccs2)=NC1c1ccc(F)cc1Br` (stereo unspecified): the Activity in assay [5] was determined as 87.4%; in assay [6], 94.8%; in assay [9], 85.9%.

As for `CCOC(=O)C1=C(CN2CCOCC2)NC(c2nccs2)=N[C@H]1c1ccc(F)cc1Br`, the Activity in assay [6] turned out to be 22.6%. Further, in the assay on Hepatitis B virus [10], the EC50 turned out to be 12 nM. The EC90 in the assay with Hepatitis B virus [11] came to 0.0557 µg/mL.

In the case of `CCOC(=O)C1=C(CN2CCC3(CCN(C(=O)OC(C)(C)C)C3)C2)NC(c2nccs2)=NC1c1ccc(F)cc1Br` (stereo unspecified), the Activity in assay [5] came to 16.8%; in assay [6], 28.8%; in [9] it was 67.1%.

In general, EC50 refers to the midpoint of the concentration-response curve. The term EC90 denotes the point of the concentration-response curve where the effect stands at 90%.
